We go through 19 compounds from ChEMBL document CHEMBL3286320, “Design, Synthesis, and Optimization of Balanced Dual NK1/NK3 Receptor Antagonists” (ACS Med Chem Lett, 2014).

The Ki is the dissociation constant of the complex between target and ligand, obtained from inhibition or displacement.

Assay [1] concerns the target Substance-P receptor (Homo sapiens, UniProt P25103). The assay can be described thus: Displacement of [125I]-Bolton Hunter-substance P from human NK1 receptor expressed in human U373MG cells. It is filed as cell-based, U-373MG ATCC. The essentials: (§1)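 Radioligand binding on membranes: NK1 on membranes from U-373MG cells, which express the receptor endogenously; NK3 on membranes from CHO cells stably expressing the recombinant human receptor.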

Assay [2] deals with T1, Neuromedin-K receptor (Homo sapiens, UniProt P29371).
T1 sequence (P29371 whole entry): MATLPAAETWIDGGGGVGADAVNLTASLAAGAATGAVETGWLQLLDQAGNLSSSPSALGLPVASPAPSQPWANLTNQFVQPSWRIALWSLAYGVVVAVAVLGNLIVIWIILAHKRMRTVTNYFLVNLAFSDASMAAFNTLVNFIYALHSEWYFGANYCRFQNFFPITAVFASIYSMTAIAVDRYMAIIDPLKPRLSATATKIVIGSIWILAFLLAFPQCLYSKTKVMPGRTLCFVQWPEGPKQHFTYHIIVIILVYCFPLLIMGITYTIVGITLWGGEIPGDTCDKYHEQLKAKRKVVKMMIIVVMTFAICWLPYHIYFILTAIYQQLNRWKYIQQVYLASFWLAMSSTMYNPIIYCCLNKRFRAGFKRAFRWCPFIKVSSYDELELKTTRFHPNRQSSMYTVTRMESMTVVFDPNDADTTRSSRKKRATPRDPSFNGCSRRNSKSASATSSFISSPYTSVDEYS
The assay is described as follows: Displacement of [3H]-SR142801 from human NK3 receptor expressed in recombinant CHO cells. The assay is classed as cell-based. The essentials: as §1
On the technique in general: Displacement assays read how much labelled ligand stays bound in the presence of the test substance.

Substance-P receptor, sequence (P25103 whole entry): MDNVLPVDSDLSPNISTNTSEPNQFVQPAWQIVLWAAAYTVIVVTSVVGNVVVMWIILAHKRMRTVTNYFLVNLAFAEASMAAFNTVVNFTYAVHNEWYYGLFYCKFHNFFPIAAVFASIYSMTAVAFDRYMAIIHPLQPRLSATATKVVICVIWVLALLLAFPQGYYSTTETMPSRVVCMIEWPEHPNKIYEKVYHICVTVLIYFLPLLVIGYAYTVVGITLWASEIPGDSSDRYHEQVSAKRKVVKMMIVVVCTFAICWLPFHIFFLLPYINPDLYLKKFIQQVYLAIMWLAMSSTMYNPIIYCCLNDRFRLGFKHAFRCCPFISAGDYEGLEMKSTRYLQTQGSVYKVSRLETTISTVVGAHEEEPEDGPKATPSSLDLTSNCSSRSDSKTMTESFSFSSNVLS

For `CN(C)CCNC(=O)[C@@H](Cc1ccccc1)NC(=O)[C@](C)(CCCN1CCC2(CC1)OC(=O)N(C)c1ccc(F)cc12)c1ccc(Cl)c(Cl)c1`, the Ki in assay [1] is 20 nM; in assay [2], 1000 nM.
As to `CN1C(=O)OC2(CCN(CCC[C@H](C(=O)N(C)[C@@H](Cc3ccccc3)C(=O)NCCN)c3ccc(Cl)c(Cl)c3)CC2)c2cc(F)ccc21`, the values for the Ki in assay [1] and in assay [2] were 398 nM and 6310 nM, respectively.
On the same counts, the results for `CN1C(=O)OC2(CCN(CC[C@](C)(C(=O)N[C@@H](Cc3ccccc3)C(=O)NCCN)c3ccc(Cl)c(Cl)c3)CC2)c2cc(F)ccc21` are 398 nM and 10000 nM.
Turning to `CN1C(=O)OC2(CCN(CC[C@](C)(C(=O)N[C@H](Cc3ccccc3)C(=O)NCCN)c3ccc(Cl)c(Cl)c3)CC2)c2cc(F)ccc21`, the Ki in assay [1] is 631 nM; in assay [2] it was 2000 nM.
With `CN1C(=O)OC2(CCN(CCC[C@@](C)(C(=O)N[C@H](Cc3ccccc3)C(=O)NCCN)c3ccc(Cl)c(Cl)c3)CC2)c2cc(F)ccc21`, the Ki in assay [1] was 63.1 nM; in assay [2] it was 1580 nM.
For `CN1C(=O)OC2(CCN(CC[C@@](C)(C(=O)N(C)[C@H](Cc3ccccc3)C(=O)NCCN)c3ccc(Cl)c(Cl)c3)CC2)c2cc(F)ccc21` the same measures were 2.51 nM and 7.94 nM.
On to `CNCCNC(=O)[C@@H](Cc1ccccc1)NC(=O)[C@](C)(CCN1CCC2(CC1)OC(=O)N(C)c1ccc(F)cc12)c1ccc(Cl)c(Cl)c1`, for which the Ki in assay [1] was 15.8 nM; in assay [2], 20 nM.
`CN1C(=O)OC2(CCN(CC[C@@](C)(C(=O)N[C@H](Cc3ccccc3)C(=O)NCCO)c3ccc(Cl)c(Cl)c3)CC2)c2cc(F)ccc21`: the Ki was 31.6 nM in assay [1] and 2.51 nM in assay [2].
Consider `CN1C(=O)OC2(CCN(CC[C@@](C)(C(=O)N[C@@H](Cc3ccccc3)C(=O)NCCN)c3ccc(Cl)c(Cl)c3)CC2)c2cc(F)ccc21`, for which the results for the Ki in assay [1] and in assay [2] were 126 nM and 63.1 nM, respectively.
With `CN1C(=O)OC2(CCN(CC[C@@H](C(=O)N(C)[C@H](C(=O)NCCN)c3ccccc3)c3ccc(Cl)c(Cl)c3)CC2)c2cc(F)ccc21` (racemic), the Ki in assay [1] is 631 nM; in assay [2], 2510 nM.
For `CN1C(=O)OC2(CCN(CC[C@@](C)(C(=O)N[C@H](Cc3ccccc3)C(=O)NCCN)c3ccc(Cl)c(Cl)c3)CC2)c2cc(F)ccc21`, the Ki in assay [1] was 20 nM; in assay [2], 50.1 nM.
For `CN1C(=O)OC2(CCN(CC[C@@H](C(=O)N(C)[C@@H](Cc3ccccc3)C(=O)NCCN)c3ccc(Cl)c(Cl)c3)CC2)c2cc(F)ccc21` (mixture of isomers) the same measures were 126 nM and 1580 nM.
On the same counts, the results for `CN1C(=O)OC2(CCN(CCC[C@@](C)(C(=O)N[C@H](Cc3ccccc3)C(=O)NCCO)c3ccc(Cl)c(Cl)c3)CC2)c2cc(F)ccc21` are 15.8 nM and 126 nM.
As for `CN1C(=O)OC2(CCN(CC[C@H](C(=O)N(C)[C@@H](Cc3ccccc3)C(=O)NCCN)c3ccc(Cl)c(Cl)c3)CC2)c2cc(F)ccc21`, the Ki in assay [1] is 200 nM; in assay [2], 1260 nM.
On to `CN(C)CCNC(=O)[C@@H](Cc1ccccc1)NC(=O)[C@](C)(CCN1CCC2(CC1)OC(=O)N(C)c1ccc(F)cc12)c1ccc(Cl)c(Cl)c1`, for which the values for the Ki in assay [1] and in assay [2] were 39.8 nM and 31.6 nM, respectively.
On the same counts, the results for `CN1C(=O)OC2(CCN(CCC[C@@H](C(=O)N(C)[C@@H](Cc3ccccc3)C(=O)NCCN)c3ccc(Cl)c(Cl)c3)CC2)c2cc(F)ccc21` are 50.1 nM and 3980 nM.
For `CN1C(=O)OC2(CCN(CC[C@@](C)(C(=O)N[C@H](C(=O)NCCN)c3ccccc3)c3ccc(Cl)c(Cl)c3)CC2)c2cc(F)ccc21`, the inhibition constant Ki in assay [1] is 251 nM; in assay [2], 39.8 nM.
For `CN1C(=O)OC2(CCN(CCC[C@@](C)(C(=O)N[C@H](C(=O)NCCN)c3ccccc3)c3ccc(Cl)c(Cl)c3)CC2)c2cc(F)ccc21` the same measures were 316 nM and 794 nM.
For `CN1C(=O)OC2(CCN(CC[C@@](C)(C(=O)N(C)[C@H](Cc3ccccc3)C(=O)NCCCN)c3ccc(Cl)c(Cl)c3)CC2)c2cc(F)ccc21`, the Ki in assay [1] is 3.98 nM; in assay [2], 25.1 nM.
